# Rows were chosen to be rich in hits. Some 3.3% of all compounds tested hit in one or more screens of this group.
# PglD DTNB: C. jejuni PglD acetyltransferase inhibitors, primary screen, biochemical, DTNB colorimetric, single point; UDP-N-acetylbacillosamine N-acetyltransferase PglD (Campylobacter jejuni); hit rate 0.098% among 360,000; inhibition, % at 12.5 µM; purified PglD enzyme, DTNB colorimetric CoA detection; in the data active = inhibition above about 16%, passing the limit was not always enough; inconclusive = no clear call, values can overlap the other calls
# DENV2 CPE: inhibitors of DENV2 cytopathic effect, primary screen, cell-based, plate reader, single concentration; CPE inhibition, % at 9.99 µM; hit rate 1.7% among 350,000; DENV2-infected cells, cytopathic effect rescue; in the data active = CPE inhibition above about 20%, passing the limit was not always enough; inconclusive = no clear call, values can overlap the other calls; tested in BHK-21 cells;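 note: 0% = median of neutral control wells and 100% = median of positive control wells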
# C2C12 statin: suppressors of statin myotoxicity in C2C12 myotubes, primary screen, cell-based, single point, plate reader | C2C12 myotubes + simvastatin, ATP luminescence, 48 h; scaled: DMSO 0, geranylgeraniol control 100 | hit rate 0.78% among 330,000 | rescue of ATP level, % at 7.49 µM;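 active = mean ATP rescue above about 67%, or every replicate alone reaching that limit, limit read from the data, passing the limit was not always enough; inconclusive = no clear call, values can overlap the other calls; inactive = mean under the limit and some replicate under it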;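 note: myotubes were challenged with 10 µM simvastatin during compound exposure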
# E-sel inducer: E-selectin induction in HUVECs, primary screen, imaging, HUVEC, immunofluorescence imaging, single point; P16581; normalized: neutral wells 0, TNF-alpha wells 100; activation, % at 7.58 µM; hit rate 0.37% among 260,000; AID 686992, 2013;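 active = mean E-selectin-positive cell signal at least 10% of the positive control, reached in at least 60% of replicates, without over 20% cell loss; inconclusive = no rule given, readout overlaps actives, possibly toxicity-flagged; inactive = the rest, including those meeting only one limit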
# Target sequence (P16581 whole entry, looked up): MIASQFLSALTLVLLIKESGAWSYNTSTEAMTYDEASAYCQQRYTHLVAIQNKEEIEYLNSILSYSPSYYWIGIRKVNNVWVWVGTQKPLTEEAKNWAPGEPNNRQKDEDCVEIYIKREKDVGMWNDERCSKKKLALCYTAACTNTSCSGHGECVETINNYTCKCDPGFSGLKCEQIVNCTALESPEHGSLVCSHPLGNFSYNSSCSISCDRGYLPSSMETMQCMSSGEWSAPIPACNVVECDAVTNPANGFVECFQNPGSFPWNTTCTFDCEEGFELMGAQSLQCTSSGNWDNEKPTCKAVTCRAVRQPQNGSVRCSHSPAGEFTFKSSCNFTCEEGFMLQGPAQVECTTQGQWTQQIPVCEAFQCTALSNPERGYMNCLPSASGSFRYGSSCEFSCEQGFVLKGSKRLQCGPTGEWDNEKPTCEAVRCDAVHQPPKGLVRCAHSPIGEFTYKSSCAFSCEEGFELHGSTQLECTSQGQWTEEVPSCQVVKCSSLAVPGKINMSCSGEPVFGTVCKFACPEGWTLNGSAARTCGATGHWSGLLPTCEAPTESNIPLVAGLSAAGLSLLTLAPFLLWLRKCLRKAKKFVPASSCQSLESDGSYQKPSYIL
#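 Assay system: HUVEC, human umbilical vein endothelial cells / Amount: 3,000 HUVEC/well / Controls: TNF-alpha positive control, DMSO neutral control / Compound dosing: single concentration / Medium: EGM-2 over gelatin coat / Evaluation: percent E-selectin-positive cells / Signal: immunofluorescence imaging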
# XiGFP reactiv: activators of inactive X chromosome reactivation, primary screen, imaging, XiGFP fibroblasts, GFP high-content imaging, set 2. XiGFP mouse fibroblasts, % GFP-positive cells imaging, 3 d; cells co-treated with 5-aza-dC sensitizer; scaled so ellipticine positive control = 100%. activation, % at 7.58 µM. hit rate 0.055% among 360,000;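 active = mean normalized replicate activation at least 10% and every replicate at or above 10%; inconclusive = only one of the two criteria met; inactive = mean below 10% and not all replicates reach 10%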;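 note: 0% = median of on-plate neutral control wells and 100% = ellipticine 6 µM median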
#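 material = 68-5-11 XiGFP fibroblast line | medium = DMEM plus 5-aza-dC sensitizer | schedule = 3 days compound exposure | benchmarks = positive control ellipticine, 6 µM final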
# FGF22 binding: binders of human FGF22 protein, primary screen, FGF22 synaptogenesis inhibitor project, biophysical, thermal shift, single point | recombinant FGF22 thermal shift, SYPRO orange fluorescence; percent of sucrose octasulfate shift, DMSO zero | Fibroblast growth factor 22 (Homo sapiens), Q9HCT0 | AID 651658, 2012 | activity (Tm shift, normalised), % at 9.99 µM | hit rate 1.5% among 340,000;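 active = mean Tm shift, scaled 0 neutral to 100 positive control, at about 1.3% or above, every replicate too, limit read from the data; inconclusive = no clear call, values can overlap the other calls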
# The depositor's hits bear a star; ? = inconclusive; · = not tested or not shown.
SMILES,PglD DTNB,DENV2 CPE,C2C12 statin,E-sel inducer,XiGFP reactiv,FGF22 binding
Cc1noc(C)c1NC(=O)Nc1cccc2c1O[C@H](CN(C)S(=O)(=O)c1ccc(F)cc1)[C@@H](C)CN([C@@H](C)CO)C2=O,0,32*,19,17,0,1
O=C(NCc1nnc(SCC(=O)N2CCN(c3ccccc3)CC2)o1)c1ccccc1,4,7,2,-1,0,0
CCn1nc(C)c(/C=C/C(=O)Nc2ccc(C)cc2C)c1C,·,89*,·,·,0,·
COCC(=O)N1C[C@H](C)[C@@H](OC)CN(C)C(=O)c2cc(NC(=O)c3cc(C)on3)ccc2OC[C@@H]1C,0,12,9,0,0,0
COCC(=O)Nc1ccc2c(c1)C(=O)N(C)C[C@@H](OC)[C@H](C)CN(C(C)=O)[C@H](C)CO2,2,102*,10,0,0,0
CCN1C(=O)C(CC(=O)Nc2ccc(OC)cc2)N(Cc2ccc(OC)c(OC)c2)C1=S (stereo not given),-3,-4,3,0,1,·
CCc1ccccc1NC(=O)[C@@H]1CCC(=O)N1C1OC(=O)c2ccccc21 (stereo not given in full),0,-6,4,·,·,0
N#CCCn1nc(-c2ccccc2)cc1Nc1ccccc1NC(=O)C(F)(F)F,-4,-4,11,4,0,0
O=C1NC(=O)C2(COC(c3cccc([N+](=O)[O-])c3)OC2)S1 (stereo not given),-6,0,4,533*,0,0
C[C@@H]1CN([C@@H](C)CO)C(=O)c2cccc(NC(=O)C3CCOCC3)c2O[C@H]1CN(C)Cc1ccc(C(=O)Nc2ccccc2N)cc1,-1,11,-26,0,0,-1
O=C1c2cc([N+](=O)[O-])ccc2-c2ncccc21,·,51*,·,·,0,0
CCOc1ccc(N(CC(=O)Nc2cccc(C)c2)S(C)(=O)=O)cc1,6,43*,8,·,0,0
C[C@@H]1CN([C@@H](C)CO)C(=O)CCCn2cc(nn2)CO[C@H]1CN(C)S(=O)(=O)c1cccc(F)c1,-6,1,0,3,0,0
COCC(=O)N1CCC2(CC1)CN[C@@H](CO)c1c2c2ccc(OC)cc2n1C,·,9,·,0,0,·
Cc1ccccc1NC(=O)CCC(=O)N/N=C/c1ccc(F)cc1,·,-1,·,·,0,43*
COc1ccc(S(=O)(=O)Nc2ccc3c(c2)C(=O)N([C@@H](C)CO)C[C@@H](C)[C@@H](CN(C)S(=O)(=O)c2ccc(Cl)cc2)O3)cc1,1,14,4,-4,0,0
c1cc(-c2noc(CC3CCCCC3)n2)ccn1,-6,·,147*,·,·,·
C[C@@H]1CN([C@@H](C)CO)C(=O)c2cc(NC(=O)NC3CCCCC3)ccc2O[C@@H](C)CCCCO[C@@H]1CN(C)C(=O)NC1CCCCC1,-1,-7,·,0,0,0
Cc1nn2c(C)c(C(=O)Nc3ccccc3)cnc2c1-c1ccccc1,1,42*,21,3,0,-1
Cc1cc(C)cc(NC(=O)Nc2ccc(-n3ccc(C(F)(F)F)n3)cc2)c1,-7,-12,0,46*,0,0
C[C@@H]1CN([C@H](C)CO)S(=O)(=O)c2ccc(C#CC3CCCC3)cc2O[C@@H]1CN(C)C(=O)c1cccc(F)c1,·,·,-28,-1,-1,·
COc1ccc(C(=O)NCCN2CCOCC2)c(OC)c1OC,2,5,7,1,0,0
CCCC#Cc1ccc([C@H]2[C@@H](CO)N3CCCCN(S(=O)(=O)Cc4ccccc4)C[C@@H]23)cc1,3,-7,24,-1,0,0
C[C@@H]1CCCCO[C@@H](CN(C)C(=O)NC2CCCCC2)[C@@H](C)CN([C@@H](C)CO)C(=O)c2cc(NC(=O)Nc3ccccc3)ccc2O1,9,45*,·,0,1,1
O=C(C[C@@H]1CC[C@H](NC(=O)Cc2cccnc2)[C@@H](CO)O1)Nc1ccccc1,·,44*,·,0,1,·
SMILES,PglD DTNB,DENV2 CPE,C2C12 statin,E-sel inducer,XiGFP reactiv,FGF22 binding
CO[C@H]1CN(C)C(=O)c2ccc(NS(=O)(=O)c3ccccc3)cc2OC[C@@H](C)N(C(=O)NC(C)C)C[C@H]1C,-2,15,-24,2,0,0
COc1cccc2oc3cc(C#Cc4ccccn4)ccc3c(=O)c12,·,48*,·,0,0,0
CN=C1c2ccccc2CN1c1cccc(C(=O)OC)c1,-6,·,100*,·,·,·
CC(C)CC(c1nnnn1C1CCCC1)N1CCN(c2ccccc2F)CC1 (stereo not given),-4,·,117*,·,·,·
O=C(O)CCCCCNC(=O)/C=C/c1ccco1,0,·,3,2,0,0
CN(C(=O)COC(=O)/C=C/c1cn(-c2ccccc2)nc1-c1ccc2c(c1)OCCO2)C1CCS(=O)(=O)C1 (stereo not given),·,2,·,5,0,43*
Cc1cc(C)cc(NC(=O)c2ccc3c(c2)CCN3S(C)(=O)=O)c1,-4,-4,-4,·,0,0
C[C@H]1CN(C)C(=O)c2cc(N(C)C)ccc2O[C@@H]1CN(C)C,·,·,·,·,0,·
Cn1cccc1C(=O)C(=O)Nc1cc(Cl)cc(Cl)c1,3,·,·,·,·,·
Cc1noc(C)c1NC(=O)N(C)C[C@@H]1Oc2ccc(NC(=O)CCC(F)(F)F)cc2C(=O)N([C@H](C)CO)C[C@@H]1C,-5,?,0,-6,0,·
C[C@@H]1CN([C@H](C)CO)C(=O)Cc2cc(NS(C)(=O)=O)ccc2O[C@@H]1CN(C)Cc1ccc(Cl)c(Cl)c1,-7,-8,108*,-8,0,0
CCCCNC(=O)N1CCN(c2ccccc2OCC)CC1,·,10,-5,88*,0,0
O=C1c2cccc3c([N+](=O)[O-])ccc(c23)C(=O)N1c1ccccn1,3,·,55,·,·,·
Cc1ccc(S(=O)(=O)N2CCN(S(=O)(=O)c3ccc(C)cc3)C2c2ccccc2)cc1,-2,·,139*,·,·,·
Cc1ccc(C2NC(=S)NC3=C2C(=O)CCC3)cc1 (stereo not given),·,-1,·,0,0,43*
Cc1ccc(-n2nc(C)c(/C=N/NC(=O)c3cccnc3)c2Cl)cc1,4,-9,·,0,0,0

# Screening data: PubChem BioAssay, Broad Institute
